From the M2OR odorant receptor database

The compounds below were run against T1, OR10J5 (Homo sapiens) (UniProt Q8NHC4). Settings: stereoisomer not certain.
T1 sequence (whole entry): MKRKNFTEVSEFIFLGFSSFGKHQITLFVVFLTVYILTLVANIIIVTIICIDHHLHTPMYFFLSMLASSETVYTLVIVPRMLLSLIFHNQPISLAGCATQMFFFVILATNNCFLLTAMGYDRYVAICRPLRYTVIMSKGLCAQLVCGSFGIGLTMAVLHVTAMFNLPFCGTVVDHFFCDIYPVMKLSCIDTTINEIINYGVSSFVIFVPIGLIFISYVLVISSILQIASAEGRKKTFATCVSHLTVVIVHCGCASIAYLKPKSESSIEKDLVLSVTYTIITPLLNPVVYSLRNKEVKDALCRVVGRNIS
Outline: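 Each entry records the cell line, G-protein, co-transfected protein and tags used. Methods varied with the source, often transient luciferase assays in mammalian cell lines. A receptor–molecule pair is called responsive (active) if the original authors judged its signal statistically different from baseline and non-responsive (inactive) otherwise.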

Odorant receptor agonist call, inactive:
CC(C)=CCCC(C)=CCO
O=c1ccc2ccccc2o1
CC(=O)OCC=C(C)C
CCCCC(=O)O
CCC(=O)C(=O)CC
CCCCOC(=O)C(C)OC(=O)CCC (stereo not given)
CCCCCCCCCO
C=CCOC(=O)CCCCCC
CC12CCC(CC1=O)C2(C)C (stereo not given)
CCCC(=O)C(C)=O
C=C(C)C1CCC(C)C(=O)C1 (stereo not given)
CCCCCC1=C(C)CCC1=O
CCCCCCCC(C)=O
CC(=O)OCc1ccccc1
CCCCC(=O)CC
CC(=O)Oc1ccccc1
CCOC(=O)C(C)C
CCC(C(=O)O)c1ccccc1 (stereo not given)
O=C(c1ccccc1)c1ccccc1
CCC(=O)O
COc1cc(C(=O)O)ccc1O
CCCCCCCCCC(=O)[O-].[H+]
CC(C)=CCCC(C)CCO (stereo not given)
CCCCCO
CCCCCCCCCCO
CCCCC(C)=O
CCCCCC=O
CCCCCCO
CCCCCCC(C)=O
CCCCCCCCCS
